Reference: ChEMBL document CHEMBL1145403, “Structure-based design of flavonoid compounds as a new class of small-molecule inhibitors of the anti-apoptotic Bcl-2 proteins” (J Med Chem, 2007)
The source made the active and inactive calls. The calls are words filed in the database; no cut-off is given here.

Columns and labels:
MDA-MB-231 [1] = assay: Growth inhibition of human MDA-MB-231 cells after 4 days by WST-based assay; assay type: functional, cell-based; conditions: MDA-MB-231, 96 h
Method in brief: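 Cells seeded at 3-4 × 10^3/well together with graded compound concentrations and cultured 4 days. WST-8 added at 10% final, then 2-3 h at 37°C. Absorbance read at 450 nm. IC50 = 50% growth inhibition relative to untreated cells.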

[2] = target: Induced myeloid leukemia cell differentiation protein Mcl-1 (Homo sapiens, UniProt Q07820); assay: Displacement of FAM-Bim peptide from human Mcl1 by fluorescence polarization assay
Method in brief: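 Compound added from DMSO, 4 h incubation, polarization at ex 485/em 530 nm. IC50 by nonlinear least-squares fit; Ki from the FP equation.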

[3] = target: Apoptosis regulator Bcl-2 (Homo sapiens, UniProt P10415); assay: Displacement of FAM-Bim peptide from human Bcl2 by fluorescence polarization assay
MDA-MB-231 [4] = assay: Induction of apoptosis in human MDA-MB-231 cells after 3 days by Annexin V/propidium iodide staining-based flow cytometry
MDA-MB-231 [5] = assay: Induction of apoptosis in human MDA-MB-231 cells at 0.5 uM after 3 days by Annexin V/propidium iodide staining-based flow cytometry
MDA-MB-231 [6] = assay: Induction of apoptosis in human MDA-MB-231 cells at 1 uM after 3 days by Annexin V/propidium iodide staining

Sequence of Induced myeloid leukemia cell differentiation protein Mcl-1 (Q07820 whole entry): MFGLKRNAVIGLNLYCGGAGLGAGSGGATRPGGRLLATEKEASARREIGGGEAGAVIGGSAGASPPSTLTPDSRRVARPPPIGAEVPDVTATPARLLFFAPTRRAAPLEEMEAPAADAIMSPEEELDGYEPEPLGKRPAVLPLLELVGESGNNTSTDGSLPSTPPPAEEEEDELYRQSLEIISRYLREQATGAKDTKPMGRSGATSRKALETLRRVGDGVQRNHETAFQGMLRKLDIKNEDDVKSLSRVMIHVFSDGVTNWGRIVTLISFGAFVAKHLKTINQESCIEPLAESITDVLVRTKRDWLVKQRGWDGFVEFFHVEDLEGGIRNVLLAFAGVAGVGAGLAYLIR
Sequence of Apoptosis regulator Bcl-2 (P10415 whole entry): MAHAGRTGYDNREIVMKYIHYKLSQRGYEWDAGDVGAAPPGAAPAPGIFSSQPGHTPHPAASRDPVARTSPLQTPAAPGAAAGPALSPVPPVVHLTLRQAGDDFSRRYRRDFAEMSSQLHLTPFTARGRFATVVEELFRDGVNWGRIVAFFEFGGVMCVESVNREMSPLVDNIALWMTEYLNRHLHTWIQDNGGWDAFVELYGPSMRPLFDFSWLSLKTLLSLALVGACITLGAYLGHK

SMILES | IC50 (MDA-MB-231 [1]) | Ki [2] | Ki [3] | Activity [3] | Activity [2] | Activity (MDA-MB-231 [4]) | Activity (MDA-MB-231 [5]) | Activity (MDA-MB-231 [6])
Cc1cc2c(C(C)C)c(O)c(O)c(C=O)c2c(O)c1-c1c(C)cc2c(C(C)C)c(O)c(O)c(C=O)c2c1O [GOSSYPOL] | 1.9 µM | 0.28 µM |  |  |  |  |  | 
Cc1cc(=O)c2c(O)c(O)c(O)c(CC(C)C)c2o1 | 30 µM | 1.69 µM | 0.73 µM |  |  |  |  | 
Cc1oc2c(CC(C)C)c(O)c(O)c(O)c2c(=O)c1-c1ccccc1 | 5.3 µM | 0.4 µM | 0.34 µM |  |  |  |  | 

More lines, main results first:

IC50 (MDA-MB-231 [1]) | Ki [2] | Ki [3] | Activity [3] | Activity [2] | SMILES | Activity (MDA-MB-231 [4]) | Activity (MDA-MB-231 [5]) | Activity (MDA-MB-231 [6])
> 100 µM |  |  | inactive | inactive | COc1c(OC)c(OC)c2c(=O)c(-c3ccc(-c4c(C)oc5c(CC(C)C)c(OC)c(OC)c(OC)c5c4=O)cc3)c(C)oc2c1CC(C)C |  |  | 
0.11 µM | 0.018 µM | 0.017 µM |  |  | Cc1oc2c(CC(C)C)c(O)c(O)c(O)c2c(=O)c1-c1ccc(-c2c(C)oc3c(CC(C)C)c(O)c(O)c(O)c3c2=O)cc1 | Dose-dependent effect | 24.5% | 64.4%
